ChEMBL document CHEMBL4028851, “Discovery of Potent Small-Molecule Inhibitors of Ubiquitin-Conjugating Enzyme UbcH5c from α-Santonin Derivatives” (J Med Chem, 2017)
The source made the active and inactive calls. The rule behind the calls is not given here.

Legend:
[1] = Half life in rat liver microsomes at 5 uM in preincubated for 3 mins followed by NADPH addition measured up to 90 mins; assay type: ADME, microsome
Outline: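 Rat liver microsomes (0.5 mg/mL) were used in 100 mM potassium phosphate, pH 7.4, with compound at 5 µM final. After 3 min preincubation at 37 °C, an NADPH-generating system was added (4 mM MgCl2, 1 mM NADP+, 10 mM glucose 6-phosphate, 1 unit/mL G6PDH). Incubation continued for 0–90 min and was stopped with ice-cold acetonitrile.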

[2] = AUC (0 to infinity) in Sprague-Dawley rat at 1 mg/kg, iv by LC-MS/MS analysis; assay type: ADME, organism-based; set-up: dose 1 mg/kg, time infinity, route intravenous; settings: in vivo
[3] = target: Ubiquitin-conjugating enzyme E2 D3 (Mus musculus) (UniProt P61079); test: Inhibition of UbcH5c in mouse b.End3 cells assessed as decrease in TNF-alpha-mediated IkB-alpha degradation preincubated for 2 hrs followed by TNF-alpha stimulation for 20 mins by Western blot analysis; assay type: cell-based
Ubiquitin-conjugating enzyme E2 D3 (Mus musculus), sequence (P61079 whole entry, looked up): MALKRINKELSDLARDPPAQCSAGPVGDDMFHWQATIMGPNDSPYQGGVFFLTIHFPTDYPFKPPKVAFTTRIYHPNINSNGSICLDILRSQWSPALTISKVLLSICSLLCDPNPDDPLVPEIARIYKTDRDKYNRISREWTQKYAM
Outline: (§1)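 bEnd.3 cells (DMEM, 10% FBS) were pretreated with compound at 2.5, 5 or 10 µM for 2 h, then stimulated with 20 ng/mL TNF-α (15 min in the methods, 20 min in the legend). Lysates were run on 10% SDS-PAGE and immunoblotted for phospho-IκBα, IκBα, phospho-p65 and p65, with GAPDH as loading control.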

Rattus norvegicus [4] = test: Antiarthritic activity in Wistar rat Freund's adjuvant-induced arthritis model assessed as protection against body weight loss at 5 to 20 mg/kg, po qd administered on day 10 to 20 postimmunization measured every 2 to 3 days during compound dosing; assay type: functional, organism-based
Outline: (§2)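 Adjuvant arthritis was induced by intradermal CFA (0.1 mL) into the base of the left hind paw (day 0), with a boost 10 days later. Rats were dosed orally once daily at 5 or 20 mg/kg from day 10 to day 20, with 10 rats per group. Vehicle controls received 0.3% sodium carboxymethylcellulose. Two blinded observers scored the animals every 2 or 3 days. Data are mean ± S.E.M.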

in vitro = settings: human, HEK-293T cells
[5] = Cmax in Sprague-Dawley rat at 5 mg/kg, po via gavage by LC-MS/MS analysis; assay type: ADME, organism-based; set-up: dose 5 mg/kg, route oral; settings: in vivo
Outline: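 Male Sprague-Dawley rats (about 200‒220 g; n = 6) were fasted overnight and gavaged with 5 mg/kg as a suspension in 0.5% methylcellulose. Blood was taken from the orbital artery at 0.083–24 h into heparin tubes. Plasma was quantified by LC/MS/MS (ESI, MRM), with noncompartmental analysis. Bioavailability was referenced to a 1 mg/kg iv dose. Values are mean ± SD.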

[6] = target: T1, Ubiquitin-conjugating enzyme E2 C (Homo sapiens) (UniProt O00762); test: Inhibition of UbcH10 (unknown origin) at 2.5 to 10 uM preincubated for 15 mins followed by E1, Ub and ATP addition measured after 40 mins by Western blot analysis
T1 sequence (whole entry): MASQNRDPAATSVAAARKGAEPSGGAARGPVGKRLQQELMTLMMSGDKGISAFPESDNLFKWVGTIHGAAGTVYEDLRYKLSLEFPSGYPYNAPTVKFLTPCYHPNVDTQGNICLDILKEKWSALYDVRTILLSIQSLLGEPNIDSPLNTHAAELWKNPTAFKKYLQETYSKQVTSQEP

[7] = Half life in rat plasma at 5 uM; assay type: ADME, cell-free
Outline: (§3)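 Compound (5 µM final, from a 25 mM DMSO stock) was incubated at 37 °C in rat plasma (0–90 min) or rat whole blood (0, 5, 10, 30, 60, 90 min). Reactions were quenched with ice-cold acetonitrile, centrifuged, and the supernatants analysed.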

Rattus norvegicus [8] = test: Antiarthritic activity in Wistar rat Freund's adjuvant-induced arthritis model assessed as reduction in arthritis index score at 5 to 20 mg/kg, po qd administered on day 10 to 20 postimmunization measured every 2 to 3 days during compound dosing; assay type: functional, organism-based; outline: as §2
[9] = Half life in rat whole blood at 5 uM; assay type: ADME; outline: as §3
[10] = target: T2, Ubiquitin-conjugating enzyme E2 K (Homo sapiens) (UniProt P61086); test: Inhibition of E2-25K (unknown origin) at 2.5 to 10 uM preincubated for 15 mins followed by E1, Ub and ATP addition measured after 40 mins by Western blot analysis
T2 sequence (whole entry): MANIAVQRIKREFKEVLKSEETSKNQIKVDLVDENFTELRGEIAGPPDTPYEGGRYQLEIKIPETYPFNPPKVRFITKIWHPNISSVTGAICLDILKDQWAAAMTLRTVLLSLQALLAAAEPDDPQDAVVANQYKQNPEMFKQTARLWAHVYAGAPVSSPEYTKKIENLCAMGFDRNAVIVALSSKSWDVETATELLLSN

[11] = AUC (0 to infinity) in Sprague-Dawley rat at 5 mg/kg, po via gavage by LC-MS/MS analysis; assay type: ADME, organism-based; set-up: dose 5 mg/kg, time infinity, route oral; settings: in vivo
Outline: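 Male Sprague-Dawley rats (about 200‒220 g), n = 6, fasted overnight; single oral gavage at 5 mg/kg as a suspension in 0.5% methylcellulose. Blood was drawn from the orbital artery into heparin tubes at 0.083–24 h. Plasma was analysed by LC/MS/MS (ESI, MRM). AUC(0-∞) came from noncompartmental analysis, reported as mean ± SD of six rats.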

[12] = target: T3, Ubiquitin-conjugating enzyme E2 H (Homo sapiens) (UniProt P62256); test: Inhibition of UbcH2 (unknown origin) at 2.5 to 10 uM preincubated for 15 mins followed by E1, Ub and ATP addition measured after 40 mins by Western blot analysis
T3 sequence (whole entry): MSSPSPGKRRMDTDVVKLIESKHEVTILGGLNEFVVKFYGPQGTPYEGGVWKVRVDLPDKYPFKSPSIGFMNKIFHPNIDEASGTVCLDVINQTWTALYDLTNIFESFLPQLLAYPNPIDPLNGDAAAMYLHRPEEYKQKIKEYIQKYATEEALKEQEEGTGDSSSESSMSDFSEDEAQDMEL

[13] = target: Ubiquitin-conjugating enzyme E2 D3 (Mus musculus) (UniProt P61079); test: Inhibition of UbcH5c in mouse b.End3 cells assessed as decrease in TNF-alpha-mediated IkB-alpha phosphorylation at 10 uM preincubated for 2 hrs followed by TNF-alpha stimulation for 20 mins by Western blot analysis; assay type: cell-based; outline: as §1
[14] = target: Ubiquitin-conjugating enzyme E2 D3 (Mus musculus) (UniProt P61079); test: Inhibition of UbcH5c in mouse b.End3 cells assessed as decrease in TNF-alpha-mediated p65 phosphorylation preincubated for 2 hrs followed by TNF-alpha stimulation for 20 mins by Western blot analysis; assay type: cell-based; outline: as §1
[15] = target: Ubiquitin-conjugating enzyme E2 D2 (Homo sapiens) (UniProt P62837); test: Inhibition of UbcH5b (unknown origin) at 2.5 to 10 uM preincubated for 15 mins followed by E1, Ub and ATP addition measured after 40 mins by Western blot analysis
Ubiquitin-conjugating enzyme E2 D2 (Homo sapiens), sequence (P62837 whole entry, looked up): as the sequence (P61079 whole entry, looked up) above, with N7H, S11N, D132E, S138A counted along it

[16] = target: Ubiquitin-conjugating enzyme E2 L3 (Homo sapiens) (UniProt P68036); test: Inhibition of UbcH7 (unknown origin) at 2.5 to 10 uM preincubated for 15 mins followed by E1, Ub and ATP addition measured after 40 mins by Western blot analysis
Ubiquitin-conjugating enzyme E2 L3 (Homo sapiens), sequence (P68036 whole entry): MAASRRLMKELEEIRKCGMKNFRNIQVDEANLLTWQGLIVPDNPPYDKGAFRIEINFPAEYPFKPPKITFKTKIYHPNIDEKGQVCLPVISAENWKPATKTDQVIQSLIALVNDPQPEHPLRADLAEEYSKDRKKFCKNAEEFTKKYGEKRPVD

In the case of C=C1C(=O)O[C@H]2c3c(C)c(OCc4ccccc4Br)cc(C)c3CC[C@@H]12, the half-life at 5 µM [1] is reported as 2.11 h, the AUC(0-inf) [2] is reported as 408 ng·h/mL and the inhibition [3] is reported as “Dose-dependent effect”. The Activity (Rattus norvegicus [4]) was “inactive”, the cytotoxicity at 5 µM (in vitro) was < 20% and the Cmax [5] was 42.2 ng/mL. For the same molecule, the inhibition [6] was “Active”, the half-life at 5 µM [7] was 1.43 h and the Activity (Rattus norvegicus [8]) was “Active”. For the same molecule, the half-life at 5 µM [9] was 0.663 h, the inhibition [10] was “inactive” and the AUC(0-inf) [11] was 314 ng·h/mL. For the same molecule, the inhibition [12] was “inactive”, the inhibition [13] was “Active” and the inhibition [14] was “Dose-dependent effect”. The inhibition [15] was “Active” and the inhibition [16] was “Active”.
